Published values collected from several papers.
Compare with care: the assays were run in different laboratories.
MAP4K1: Mitogen-activated protein kinase kinase kinase kinase 1 (MAP4K1, Homo sapiens, UniProt Q92918)
Oprd1: Delta-type opioid receptor (Oprd1, Rattus norvegicus, UniProt P33533)
CTSB: Cathepsin B (CTSB, Homo sapiens, UniProt P07858)

Cc1nn(C)cc1-c1nc2c(N3CCN(Cc4ccc(Cl)cc4)CC3)c(Cl)cnc2[nH]1
remaining binding (MAP4K1; binding, competition with immobilised ligand; 1 µM): 74%

OC[C@H]1CNCCN1C[C@@H]1CCCN1C[C@H](CC1CCCCC1)N1CCN(CCC23CC4CC(CC(C4)C2)C3)[C@H](Cc2ccc(O)cc2)C1
remaining binding (Oprd1; ligand displacement, radioligand; 0.5 µM, 2 h, pH 7.5, cell membranes): 96.1%

CN1CCN(c2ccc(Nc3nccc(-c4cccc([N+](=O)[O-])c4)n3)cc2C(F)(F)F)CC1
remaining signal (Cyclin-dependent kinase 2 homolog (CRK2, Plasmodium falciparum, UniProt P61075); cell-free assay; 10 µM): 93%

OC[C@H]1CNCCN1C[C@@H]1CCCN1C[C@H](CC1CCCCC1)N1CCN(CCc2ccc(Cl)c(Cl)c2)[C@H](Cc2ccc(O)cc2)C1
remaining binding (Oprd1; ligand displacement, radioligand; 0.5 µM, 2 h, pH 7.5, cell membranes): 88%

CC(C)C[C@H](NC(=O)[C@H]1O[C@@H]1C(=O)O)C(=O)NCCCCN=C(N)N
inhibition (CTSB; enzyme activity, inhibitor; 50 nM): 97%

CC[C@@H](C)[C@@H]1CN([C@@H](CC2CCCCC2)CN2CCC[C@H]2CN2CCNC[C@@H]2CO)CCN1CCc1ccc(Cl)c(Cl)c1
remaining binding (Oprd1; ligand displacement, radioligand; 0.5 µM, 2 h, pH 7.5, cell membranes): 94%

COc1ncccc1-c1cnn2ccc(N3CCN(C(=O)OC(C)C)CC3)nc12
remaining binding (Serine/threonine-protein kinase TNNI3K (TNNI3K, Homo sapiens, UniProt Q59H18); binding, competition with immobilised ligand; 1 µM): 60%

CC[C@H](NC(=O)OCc1ccccc1)C(=O)N[C@H](C(=O)N[C@@H](CC(C)C)C(=O)N(C)N(C#N)CCC(N)=O)C(C)(C)C
kon (CTSB; enzyme activity, inhibitor): 8400 M⁻¹ s⁻¹

CC[C@@H](C)[C@@H]1CN([C@@H](CC2CCCCC2)CN2CCC[C@H]2CN2CCNC[C@@H]2CO)CCN1CCC12CC3CC(CC(C3)C1)C2
remaining binding (Oprd1; ligand displacement, radioligand; 0.5 µM, 2 h, pH 7.5, cell membranes): 90%

CCOC(=O)c1ccc(OC(=O)CCCCCNC(=N)N)cc1
inhibition (CTSB; enzyme activity, inhibitor; 10 µM): 0%

Nc1ncc(-c2nc(N3CCOCC3)nc(N3CCOCC3)n2)c(C(F)F)n1
remaining binding (Mitogen-activated protein kinase 6 (MAPK6, Homo sapiens, UniProt Q16659); binding, competition with immobilised ligand; 10 µM): 88%

COc1cc(Cl)c(C(=O)N[C@@H](CN[C@H]2CC[C@@H](N)CC2)Cc2ccc(C#N)cc2)cc1-c1ccc(CN[C@H](C)c2ccc(C)cc2)o1
remaining activity (MAP kinase-activated protein kinase 3 (MAPKAPK3, Homo sapiens, UniProt Q16644); enzyme activity, inhibitor; 1 µM): 107%

C#Cc1n[nH]c2c(-c3cn(C(C)c4ccccn4)c(=O)[nH]c3=O)cc(F)cc12 (stereo not shown)
inhibition (Cyclin-dependent kinase 8, with cyclin C (CDK8, Homo sapiens, UniProt P49336); enzyme activity, inhibitor; 1 µM): 6.2%

CCN(CC)CCCC[C@H](NC(=O)[C@H](CC(C)C)NC(=O)[C@H](C)NC(=O)[C@H](Cc1ccccc1)NC(=O)c1ccc(C(C)(C)C)cc1)C(=O)N[C@@H](CO)C(=O)OC
remaining binding (5-hydroxytryptamine receptor 7 (HTR7, Homo sapiens, UniProt P34969); ligand displacement, radioligand; 10 µM): 92.2%

N#Cc1ccc(NCCNCC(=O)N2N=CCC2C#N)nc1 (stereo not shown)
inhibition (Dipeptidyl peptidase 9 (DPP9, Homo sapiens, UniProt Q86TI2); enzyme activity, inhibitor; 10 µM): 87%

C#Cc1n[nH]c2c(-c3cn([C@@H](C)c4ccccc4)c(=O)[nH]c3=O)cc(F)cc12
inhibition (MAP4K1; enzyme activity, inhibitor; 0.1 µM): 2.7%
